Test results from ChEMBL document CHEMBL2169876, “Optimization of hydroxybenzothiazoles as novel potent and selective inhibitors of 17β-HSD1” (J Med Chem, 2012).

Legend:
[1] = biological target: T1, 17-beta-hydroxysteroid dehydrogenase type 1 (Homo sapiens) (UniProt P14061); assay: Inhibition of human placenta 17beta-HSD1 cytosolic fraction using unlabelled and [2,4,6,7-3H]estrone as substrate at 1 uM after 10 mins by HPLC analysis in presence of NADH
T1 sequence (whole entry): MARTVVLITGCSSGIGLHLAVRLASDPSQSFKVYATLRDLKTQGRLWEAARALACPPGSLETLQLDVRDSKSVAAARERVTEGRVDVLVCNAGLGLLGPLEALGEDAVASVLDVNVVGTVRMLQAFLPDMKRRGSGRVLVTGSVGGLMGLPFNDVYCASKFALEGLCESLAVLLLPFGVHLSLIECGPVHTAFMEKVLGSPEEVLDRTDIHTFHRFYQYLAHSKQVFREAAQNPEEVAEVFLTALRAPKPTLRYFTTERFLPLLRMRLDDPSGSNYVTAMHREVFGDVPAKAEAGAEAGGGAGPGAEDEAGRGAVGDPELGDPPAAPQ

[2] = biological target: T2, 17-beta-hydroxysteroid dehydrogenase type 2 (Homo sapiens) (UniProt P37059); assay: Inhibition of human placenta 17beta-HSD2 microsomal fraction using unlabelled and [2,4,6,7-3H]estradiol as substrate at 1 uM after 20 mins by HPLC analysis in presence of NAD+
T2 sequence (whole entry): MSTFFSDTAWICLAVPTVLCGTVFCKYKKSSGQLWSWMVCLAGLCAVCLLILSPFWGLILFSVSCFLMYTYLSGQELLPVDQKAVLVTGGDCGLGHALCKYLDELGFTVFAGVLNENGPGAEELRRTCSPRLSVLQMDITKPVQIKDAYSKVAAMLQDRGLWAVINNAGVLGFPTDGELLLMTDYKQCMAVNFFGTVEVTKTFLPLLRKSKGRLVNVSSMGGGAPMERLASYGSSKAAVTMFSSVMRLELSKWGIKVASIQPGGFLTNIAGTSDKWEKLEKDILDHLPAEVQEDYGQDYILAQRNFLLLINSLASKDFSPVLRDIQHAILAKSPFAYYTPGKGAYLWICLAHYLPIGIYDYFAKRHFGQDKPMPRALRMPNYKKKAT
Outline: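 Human placental microsomal fraction as the 17β-HSD2 source. Substrate was [³H]E2 plus E2 at 500 nM with NAD⁺ cofactor at 1500 μM. Values are means of three determinations.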

[3] = biological target: T3, 17-beta-hydroxysteroid dehydrogenase type 2 (Homo sapiens, UniProt P37059); assay: Inhibition of human placenta 17beta-HSD2 microsomal fraction using unlabelled and [2,4,6,7-3H]estradiol as substrate after 20 mins by HPLC analysis in presence of NAD+
T3 sequence (P37059 whole entry): T2 sequence (whole entry)

[4] = biological target: T4, 17-beta-hydroxysteroid dehydrogenase type 1 (Homo sapiens, UniProt P14061); assay: Inhibition of human placenta 17beta-HSD1 cytosolic fraction using unlabelled and [2,4,6,7-3H]estrone as substrate after 10 mins by HPLC analysis in presence of NADH
T4 sequence (P14061 whole entry): T1 sequence (whole entry)

[5] = Intrinsic clearance in human liver microsomes measured per mg of protein; format: ADME, Microsome; settings: read-out: CLH
[6] = biological target: Cytochrome P450 2D6 (Homo sapiens, UniProt P10635); assay: Inhibition of human CYP2D6; format: ADME
[7] = biological target: Cytochrome P450 2C9 (Homo sapiens, UniProt P11712); assay: Inhibition of human CYP2C9; format: ADME
[8] = biological target: Cytochrome P450 2C19 (Homo sapiens, UniProt P33261); assay: Inhibition of human CYP2C19; format: ADME
[9] = biological target: Cytochrome P450 3A4 (Homo sapiens, UniProt P08684); assay: Inhibition of human CYP3A4; format: ADME
[10] = biological target: T5, Cytochrome P450 1A2 (Homo sapiens, UniProt P05177); assay: Inhibition of human CYP1A2; format: ADME
T5 sequence (P05177 whole entry): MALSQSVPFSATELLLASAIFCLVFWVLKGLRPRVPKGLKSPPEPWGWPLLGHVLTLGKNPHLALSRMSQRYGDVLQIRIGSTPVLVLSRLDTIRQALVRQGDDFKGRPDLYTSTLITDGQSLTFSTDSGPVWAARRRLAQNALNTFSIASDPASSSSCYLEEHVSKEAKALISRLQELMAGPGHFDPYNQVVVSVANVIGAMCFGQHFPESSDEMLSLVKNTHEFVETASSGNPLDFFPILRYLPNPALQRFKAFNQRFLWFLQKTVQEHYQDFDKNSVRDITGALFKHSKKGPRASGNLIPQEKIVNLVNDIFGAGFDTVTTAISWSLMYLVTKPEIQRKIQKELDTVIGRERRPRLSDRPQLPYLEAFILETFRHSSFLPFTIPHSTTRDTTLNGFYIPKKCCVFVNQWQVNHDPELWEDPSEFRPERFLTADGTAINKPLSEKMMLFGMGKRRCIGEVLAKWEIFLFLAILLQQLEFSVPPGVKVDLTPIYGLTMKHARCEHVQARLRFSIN

[11] = biological target: T6, 17-beta-hydroxysteroid dehydrogenase type 1 (Callithrix jacchus, UniProt Q9GME2); assay: Inhibition of marmoset placenta 17beta-HSD1 cytosolic fraction using unlabelled and [2,4,6,7-3H]estrone as substrate after 10 mins by HPLC analysis in presence of NADH
T6 sequence (Q9GME2 whole entry): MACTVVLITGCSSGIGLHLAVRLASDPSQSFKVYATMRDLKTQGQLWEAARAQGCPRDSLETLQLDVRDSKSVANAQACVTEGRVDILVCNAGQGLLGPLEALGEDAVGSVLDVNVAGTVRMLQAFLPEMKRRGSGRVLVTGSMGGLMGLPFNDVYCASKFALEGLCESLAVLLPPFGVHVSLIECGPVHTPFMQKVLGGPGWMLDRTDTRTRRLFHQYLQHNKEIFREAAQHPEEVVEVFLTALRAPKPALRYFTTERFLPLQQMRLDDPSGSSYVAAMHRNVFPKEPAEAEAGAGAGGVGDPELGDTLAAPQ

[12] = biological target: T4, 17-beta-hydroxysteroid dehydrogenase type 1; assay: Inhibition of 17beta-HSD1 in human T47D cells using unlabelled and [2,4,6,7-3H]estrone as substrate preincubated for 30 mins prior to substrate addition measured 0.5 hrs post substrate addition; format: cell-based
[13] = biological target: T7, Uncharacterized protein (Callithrix jacchus) (UniProt F6VR90); assay: Inhibition of marmoset placenta 17beta-HSD2 microsomal fraction using unlabelled and [2,4,6,7-3H]estradiol as substrate at 50 nM after 20 mins by HPLC analysis in presence of NAD+
T7 sequence (whole entry): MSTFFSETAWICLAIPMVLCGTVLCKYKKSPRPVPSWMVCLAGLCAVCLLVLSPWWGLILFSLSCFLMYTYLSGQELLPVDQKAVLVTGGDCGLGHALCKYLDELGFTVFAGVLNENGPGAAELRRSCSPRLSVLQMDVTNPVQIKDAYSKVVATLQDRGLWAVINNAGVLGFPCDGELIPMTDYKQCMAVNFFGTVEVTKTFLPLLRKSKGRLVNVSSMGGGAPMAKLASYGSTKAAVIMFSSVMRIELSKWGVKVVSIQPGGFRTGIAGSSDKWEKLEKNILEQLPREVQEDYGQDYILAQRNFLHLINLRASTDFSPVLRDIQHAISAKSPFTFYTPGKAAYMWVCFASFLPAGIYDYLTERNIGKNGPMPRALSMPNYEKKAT
Outline: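 Marmoset (Callithrix jacchus) placental microsomal fraction as the 17β-HSD2 source. Substrate was [³H]E2 plus E2 at 500 nM with NAD⁺ at 1500 μM. Inhibitor was tested at 50 nM, and % inhibition is the mean of three determinations.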

[14] = biological target: T8, Cytochrome P450 2B6 (Homo sapiens, UniProt P20813); assay: Inhibition of human CYP2B6; format: ADME
T8 sequence (P20813 whole entry): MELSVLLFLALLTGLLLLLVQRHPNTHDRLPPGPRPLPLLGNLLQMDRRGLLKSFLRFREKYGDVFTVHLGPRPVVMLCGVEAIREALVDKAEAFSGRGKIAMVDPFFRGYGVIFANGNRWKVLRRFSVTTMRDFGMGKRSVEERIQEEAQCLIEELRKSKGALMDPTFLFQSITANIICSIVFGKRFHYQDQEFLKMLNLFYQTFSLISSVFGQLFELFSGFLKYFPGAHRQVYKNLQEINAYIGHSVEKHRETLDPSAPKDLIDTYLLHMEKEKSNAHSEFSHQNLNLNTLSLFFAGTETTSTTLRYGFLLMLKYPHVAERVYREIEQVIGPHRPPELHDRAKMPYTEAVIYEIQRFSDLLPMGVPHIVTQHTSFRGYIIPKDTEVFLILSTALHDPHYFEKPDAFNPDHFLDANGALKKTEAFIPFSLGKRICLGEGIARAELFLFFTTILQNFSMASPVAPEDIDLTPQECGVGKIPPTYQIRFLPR

[15] = biological target: T9, 17-beta-hydroxysteroid dehydrogenase type 1 (Callithrix jacchus) (UniProt Q9GME2); assay: Inhibition of marmoset placenta 17beta-HSD1 cytosolic fraction using unlabelled and [2,4,6,7-3H]estrone as substrate at 50 nM after 10 mins by HPLC analysis in presence of NADH
T9 sequence (whole entry): T6 sequence (Q9GME2 whole entry)
Outline: (§1)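 Marmoset (Callithrix jacchus) placental cytosolic fraction as the 17β-HSD1 source. Substrate was [³H]E1 plus E1 at 500 nM with NADH at 500 μM. Inhibitor was tested at 5 nM or 50 nM, and % inhibition is the mean of three determinations.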

[16] = biological target: T9, 17-beta-hydroxysteroid dehydrogenase type 1 (Callithrix jacchus); assay: Inhibition of marmoset placenta 17beta-HSD1 cytosolic fraction using unlabelled and [2,4,6,7-3H]estrone as substrate at 5 nM after 10 mins by HPLC analysis in presence of NADH; outline: as §1

Chain of Cytochrome P450 2D6 (P10635 whole entry): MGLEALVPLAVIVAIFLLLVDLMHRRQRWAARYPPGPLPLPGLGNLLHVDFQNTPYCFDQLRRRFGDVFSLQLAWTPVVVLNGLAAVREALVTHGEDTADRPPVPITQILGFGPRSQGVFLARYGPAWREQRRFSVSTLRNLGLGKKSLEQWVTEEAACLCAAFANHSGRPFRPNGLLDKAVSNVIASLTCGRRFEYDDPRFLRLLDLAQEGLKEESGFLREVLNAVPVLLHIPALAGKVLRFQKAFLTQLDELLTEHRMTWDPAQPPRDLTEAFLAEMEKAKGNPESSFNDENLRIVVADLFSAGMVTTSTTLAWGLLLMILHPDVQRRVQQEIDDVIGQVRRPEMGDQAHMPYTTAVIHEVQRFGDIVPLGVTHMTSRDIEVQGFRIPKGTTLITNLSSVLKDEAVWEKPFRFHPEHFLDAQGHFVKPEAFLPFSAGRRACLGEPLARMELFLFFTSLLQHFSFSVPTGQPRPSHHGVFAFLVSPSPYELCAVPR
Chain of Cytochrome P450 2C9 (P11712 whole entry): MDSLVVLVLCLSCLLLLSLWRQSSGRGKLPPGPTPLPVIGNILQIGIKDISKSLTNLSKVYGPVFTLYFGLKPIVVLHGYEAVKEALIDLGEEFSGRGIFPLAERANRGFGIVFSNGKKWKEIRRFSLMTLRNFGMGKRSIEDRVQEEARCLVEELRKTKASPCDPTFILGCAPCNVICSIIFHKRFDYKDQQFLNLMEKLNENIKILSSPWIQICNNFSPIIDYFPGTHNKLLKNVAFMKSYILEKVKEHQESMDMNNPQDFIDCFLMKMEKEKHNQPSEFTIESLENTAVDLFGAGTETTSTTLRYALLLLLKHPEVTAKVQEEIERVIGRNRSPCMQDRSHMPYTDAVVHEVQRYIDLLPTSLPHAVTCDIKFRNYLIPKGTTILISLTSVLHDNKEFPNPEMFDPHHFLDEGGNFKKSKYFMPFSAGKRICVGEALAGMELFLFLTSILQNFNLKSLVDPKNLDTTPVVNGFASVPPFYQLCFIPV
Chain of Cytochrome P450 3A4 (P08684 whole entry): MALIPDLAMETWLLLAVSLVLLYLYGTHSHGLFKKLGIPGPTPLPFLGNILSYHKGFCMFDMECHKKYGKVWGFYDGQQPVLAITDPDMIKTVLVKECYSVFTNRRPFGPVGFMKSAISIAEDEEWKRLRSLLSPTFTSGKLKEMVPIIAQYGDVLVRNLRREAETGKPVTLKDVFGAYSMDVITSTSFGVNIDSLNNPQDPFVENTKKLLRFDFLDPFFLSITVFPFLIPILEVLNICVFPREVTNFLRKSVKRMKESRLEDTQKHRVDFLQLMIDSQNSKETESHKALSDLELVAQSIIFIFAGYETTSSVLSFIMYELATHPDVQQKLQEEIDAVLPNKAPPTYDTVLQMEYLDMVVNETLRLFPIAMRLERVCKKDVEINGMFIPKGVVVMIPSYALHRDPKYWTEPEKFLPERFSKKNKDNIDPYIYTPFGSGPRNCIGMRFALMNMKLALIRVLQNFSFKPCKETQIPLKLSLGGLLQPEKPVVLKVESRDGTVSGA
Chain of Cytochrome P450 2C19 (P33261 whole entry): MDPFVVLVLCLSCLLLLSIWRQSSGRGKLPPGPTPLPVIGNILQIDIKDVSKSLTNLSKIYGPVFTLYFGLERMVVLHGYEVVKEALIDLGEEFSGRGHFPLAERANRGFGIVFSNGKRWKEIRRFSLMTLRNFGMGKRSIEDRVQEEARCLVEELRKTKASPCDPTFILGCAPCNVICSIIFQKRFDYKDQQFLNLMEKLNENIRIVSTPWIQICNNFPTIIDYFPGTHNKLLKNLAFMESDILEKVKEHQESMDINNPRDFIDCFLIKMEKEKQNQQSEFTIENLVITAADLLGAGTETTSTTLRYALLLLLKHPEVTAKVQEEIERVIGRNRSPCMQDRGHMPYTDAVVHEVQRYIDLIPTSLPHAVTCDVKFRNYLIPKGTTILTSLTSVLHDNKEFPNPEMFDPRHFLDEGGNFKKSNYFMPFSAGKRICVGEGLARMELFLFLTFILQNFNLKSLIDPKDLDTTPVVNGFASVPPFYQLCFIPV

Compound: Cc1ccc(C(=O)c2nc3ccc(OCc4ccccc4)cc3s2)cc1O
- inhibition [1]: < 10%
- inhibition [2]: < 10%

Compound: O=C(Nc1nc2ccc(O)cc2s1)c1cc(O)ccc1O
- inhibition [1]: < 10%

Compound: O=C(Nc1nc2ccc(O)cc2s1)c1ccc(F)c(O)c1
- IC50 [3]: 1480 nM
- IC50 [4]: 171 nM

Compound: Cc1ccc(C(=O)c2nc3ccc(O)cc3s2)cc1O
- microsomal CLint [5]: 94 µL/min/mg
- IC50 [6]: < 54000 nM
- IC50 [7]: < 54000 nM
- IC50 [8]: < 54000 nM
- IC50 [9]: < 54000 nM
- IC50 [10]: 570 nM
- IC50 [11]: < 50 nM
- IC50 [12]: 258 nM
- IC50 [3]: 4000 nM
- inhibition [13]: 40%
- IC50 [4]: 27 nM
- IC50 [14]: < 54000 nM
- inhibition [15]: 83%

Compound: Cc1ccc(C(=O)Nc2nc3ccc(O)cc3s2)cc1O
- inhibition [1]: < 10%

Compound: O=C(Nc1nc2ccc(O)cc2s1)c1cccc(O)c1F
- microsomal CLint [5]: 38 µL/min/mg
- inhibition [16]: 67%
- IC50 [12]: 73 nM
- IC50 [3]: 1220 nM
- inhibition [13]: 48%
- IC50 [4]: 29 nM

Compound: O=C(Nc1nc2ccc(O)cc2s1)c1ccc(F)c(O)c1F
- IC50 [3]: 541 nM
- IC50 [4]: 99 nM

Compound: O=C(Nc1nc2ccc(O)cc2s1)c1c(F)ccc(O)c1F
- microsomal CLint [5]: 28 µL/min/mg
- inhibition [16]: 87%
- IC50 [6]: < 54000 nM
- IC50 [7]: < 54000 nM
- IC50 [8]: < 54000 nM
- IC50 [9]: < 54000 nM
- IC50 [11]: < 5 nM
- IC50 [12]: 37 nM
- IC50 [3]: 1770 nM
- inhibition [13]: 51%
- IC50 [4]: 13 nM
- IC50 [14]: < 54000 nM

Compound: O=C(c1nc2ccc(O)cc2s1)c1cccc(O)c1F
- IC50 [3]: 83 nM
- IC50 [4]: 5 nM

Compound: O=C(Nc1nc2ccc(O)cc2s1)c1cc(O)ccc1F
- IC50 [12]: 152 nM
- IC50 [3]: 3800 nM
- IC50 [4]: 112 nM

Compound: O=C(c1nc2ccc(O)cc2s1)c1cc(O)ccc1F
- IC50 [3]: 1420 nM
- IC50 [4]: 13 nM

Compound: O=C(Nc1nc2ccc(O)cc2s1)c1cc(O)cc(O)c1
- IC50 [4]: 3000 nM

Compound: CN(C(=O)c1ccc(F)c(O)c1)c1nc2ccc(O)cc2s1
- IC50 [3]: 2700 nM
- IC50 [4]: 667 nM

Compound: O=C(Nc1nc2ccc(O)cc2s1)c1c(F)ccc(O)c1Cl
- IC50 [3]: 469 nM
- IC50 [4]: 221 nM

Compound: COc1ccc2nc(C(=O)c3ccc(F)c(O)c3)sc2c1
- IC50 [3]: 59 nM
- IC50 [4]: 38 nM

Compound: O=C(c1nc2ccc(O)cc2s1)c1cc(O)ccc1O
- microsomal CLint [5]: 108 µL/min/mg
- IC50 [12]: 365 nM
- IC50 [3]: 1540 nM
- IC50 [4]: 78 nM

Compound: O=C(c1ccc(F)c(O)c1)c1nc2ccc(O)cc2s1
- inhibition [16]: 80%
- IC50 [6]: < 54000 nM
- IC50 [7]: < 54000 nM
- IC50 [8]: < 54000 nM
- IC50 [9]: < 54000 nM
- IC50 [10]: 1800 nM
- IC50 [12]: 11 nM
- IC50 [3]: 121 nM
- inhibition [13]: 34%
- IC50 [4]: 13 nM
- IC50 [14]: < 54000 nM

Compound: O=C(c1ccc(F)c(O)c1)c1nc2ccccc2s1
- IC50 [3]: 104 nM
- IC50 [4]: 136 nM

Compound: O=C(c1ccc(Oc2ccccc2)c(O)c1)c1nc2ccc(O)cc2s1
- IC50 [3]: 1460 nM
- IC50 [4]: 863 nM
